# Key:
# [1] = tested on: Mycobacterium tuberculosis; test: Antitubercular activity against Mycobacterium tuberculosis H37Rv after 4 weeks by agar dilution method; format: functional; conditions: 672 h
# Outline: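 Proportion method on agar: serial twofold dilutions mixed into warm Middlebrook 7H10 agar and set as slants. Each slant surface inoculated with 10⁵ CFU of M. tuberculosis H37Rv in 10 µL, then incubated at 37 °C for 4 weeks. MIC (µg/mL) taken as the lowest concentration giving complete inhibition of colony growth. Rifampicin and isoniazid served as reference drugs.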
# [2] = Cytotoxicity against african green monkey Vero C1008 cells; format: cell-based; conditions: chlorocebus sabaeus
# Outline: (§1)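 MTS (Mosmann-type) viability assay. 10⁴ cells/well in DME with 10% foetal bovine serum plus antibiotics were pre-incubated 24 h at 37 °C, 5% CO2. Medium was then replaced with serial dilutions of compound, a standard toxic compound or DMSO, and incubated a further 24 h. MTS was added and absorbance read at 490 nm after 2 h. DMSO wells were set as 100% viability.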
# [3] = Cytotoxicity against mouse bone marrow derived macrophages; format: cell-based; conditions: macrophage; outline: as §1
SMILES,MIC [1] [µg/mL],Activity [2],Activity [3]
CCCCCCCCCCCCNC(=O)CS(=O)(=O)[C@@H]1O[C@H](COC(C)=O)[C@@H](O[C@@H]2O[C@H](COC(C)=O)[C@H](OC(C)=O)[C@H](OC(C)=O)[C@H]2OC(C)=O)[C@H](OC(C)=O)[C@H]1OC(C)=O,> 12.5,–,–
CCCCCCCCNC(=O)CS(=O)(=O)[C@@H]1O[C@H](COC(C)=O)[C@@H](O[C@@H]2O[C@H](COC(C)=O)[C@H](OC(C)=O)[C@H](OC(C)=O)[C@H]2OC(C)=O)[C@H](OC(C)=O)[C@H]1OC(C)=O,> 12.5,–,–
CC(=O)OC[C@H]1O[C@@H](SCC(N)=O)[C@H](OC(C)=O)[C@@H](OC(C)=O)[C@@H]1O[C@H]1O[C@H](COC(C)=O)[C@@H](OC(C)=O)[C@H](OC(C)=O)[C@H]1OC(C)=O,> 12.5,–,–
CC(=O)OC[C@H]1O[C@@H](S(=O)(=O)CC(N)=O)[C@H](OC(C)=O)[C@@H](OC(C)=O)[C@@H]1O[C@H]1O[C@H](COC(C)=O)[C@@H](OC(C)=O)[C@H](OC(C)=O)[C@H]1OC(C)=O,25,–,–
CC(=O)O[C@H]1[C@H](OC(C)=O)[C@H](OC(C)=O)CO[C@H]1S(=O)(=O)CC(N)=O,12.5,–,–
CCCCCCCCCCCCNC(=O)CS[C@@H]1OC[C@@H](OC(C)=O)[C@@H](OC(C)=O)[C@@H]1OC(C)=O,3.12,Non-toxic,Non-toxic
CC(=O)OC[C@H]1O[C@@H](S(=O)(=O)CC(N)=O)[C@H](OC(C)=O)[C@@H](OC(C)=O)[C@@H]1OC(C)=O,3.12,Non-toxic,Non-toxic
CC(=O)O[C@@H]1[C@H](OC(C)=O)[C@H](OC(C)=O)CO[C@H]1S(=O)(=O)CC(N)=O,6.25,Non-toxic,Non-toxic
CC(=O)O[C@@H]1[C@@H](OC(C)=O)[C@H](OC(C)=O)CO[C@H]1S(=O)(=O)CC(N)=O,12.5,–,–
CCCCCCCCNC(=O)CS(=O)(=O)[C@@H]1O[C@H](COC(C)=O)[C@@H](OC(C)=O)[C@H](OC(C)=O)[C@H]1OC(C)=O,> 12.5,–,–
CCCCCCCCCCCCNC(=O)CS(=O)(=O)[C@@H]1OC[C@@H](OC(C)=O)[C@@H](OC(C)=O)[C@@H]1OC(C)=O,> 12.5,–,–
CC(=O)OC[C@H]1O[C@@H](S(=O)(=O)CC(=O)NCc2ccccc2)[C@H](OC(C)=O)[C@@H](OC(C)=O)[C@@H]1OC(C)=O,6.25,Non-toxic,Non-toxic
CC(=O)O[C@H]1[C@H](OC(C)=O)[C@H](SCC(N)=O)OC[C@H]1OC(C)=O,> 12.5,–,–
CCCCCCCCNC(=O)CS[C@@H]1O[C@H](COC(C)=O)[C@@H](OC(C)=O)[C@H](OC(C)=O)[C@H]1OC(C)=O,> 12.5,–,–
CCCCCCCCNC(=O)CS[C@@H]1OC[C@@H](OC(C)=O)[C@@H](OC(C)=O)[C@@H]1OC(C)=O,> 12.5,–,–
CC(=O)OC[C@H]1O[C@@H](SCC(N)=O)[C@H](OC(C)=O)[C@@H](OC(C)=O)[C@@H]1OC(C)=O,3.12,Non-toxic,Non-toxic

SMILES,MIC [1] [µg/mL],Activity [2],Activity [3]
CC(=O)OC[C@H]1O[C@@H](S(=O)(=O)CC(N)=O)[C@H](OC(C)=O)[C@@H](OC(C)=O)[C@H]1OC(C)=O,3.12,Non-toxic,Non-toxic
CC(=O)OC[C@H]1O[C@@H](SCC(N)=O)[C@@H](OC(C)=O)[C@@H](OC(C)=O)[C@@H]1OC(C)=O,3.12,Non-toxic,Non-toxic
CC(=O)O[C@@H]1[C@H](OC(C)=O)[C@H](OC(C)=O)CO[C@H]1SCC(N)=O,12.5,–,–
CCCCCCCCCCCCNC(=O)CS[C@@H]1O[C@H](COC(C)=O)[C@@H](OC(C)=O)[C@H](OC(C)=O)[C@H]1OC(C)=O,> 12.5,–,–
CC(=O)OC[C@H]1O[C@@H](O[C@H]2[C@H](OC(C)=O)[C@@H](OC(C)=O)[C@H](SCC(N)=O)O[C@@H]2COC(C)=O)[C@H](OC(C)=O)[C@@H](OC(C)=O)[C@H]1OC(C)=O,> 12.5,–,–
CC(=O)OC[C@H]1O[C@@H](SCC(N)=O)[C@H](OC(C)=O)[C@@H](OC(C)=O)[C@@H]1O[C@@H]1O[C@H](COC(C)=O)[C@@H](OC(C)=O)[C@H](OC(C)=O)[C@H]1OC(C)=O,> 12.5,–,–
CC(=O)OC[C@H]1O[C@@H](S(=O)(=O)CC(N)=O)[C@H](OC(C)=O)[C@@H](OC(C)=O)[C@@H]1O[C@@H]1O[C@H](COC(C)=O)[C@@H](OC(C)=O)[C@H](OC(C)=O)[C@H]1OC(C)=O,25,–,–
CCCCCCCCNC(=O)CS[C@@H]1O[C@H](COC(C)=O)[C@@H](O[C@@H]2O[C@H](COC(C)=O)[C@H](OC(C)=O)[C@H](OC(C)=O)[C@H]2OC(C)=O)[C@H](OC(C)=O)[C@H]1OC(C)=O,> 12.5,–,–
CCCCCCCCCCCCNC(=O)CS(=O)(=O)[C@@H]1O[C@H](COC(C)=O)[C@@H](OC(C)=O)[C@H](OC(C)=O)[C@H]1OC(C)=O,> 12.5,–,–
CCCCCCCCCCCCNC(=O)CS[C@@H]1O[C@H](COC(C)=O)[C@@H](O[C@@H]2O[C@H](COC(C)=O)[C@H](OC(C)=O)[C@H](OC(C)=O)[C@H]2OC(C)=O)[C@H](OC(C)=O)[C@H]1OC(C)=O,> 12.5,–,–
CC(=O)OC[C@H]1O[C@@H](O[C@H]2[C@H](OC(C)=O)[C@@H](OC(C)=O)[C@H](S(=O)(=O)CC(N)=O)O[C@@H]2COC(C)=O)[C@H](OC(C)=O)[C@@H](OC(C)=O)[C@H]1OC(C)=O,3.12,Non-toxic,Non-toxic
CC(=O)OC[C@H]1O[C@@H](S(=O)(=O)CC(N)=O)[C@@H](OC(C)=O)[C@@H](OC(C)=O)[C@@H]1OC(C)=O,> 12.5,–,–
CC(=O)OC[C@H]1O[C@@H](SCC(=O)NCc2ccccc2)[C@H](OC(C)=O)[C@@H](OC(C)=O)[C@@H]1OC(C)=O,6.25,–,–
CCCCCCCCNC(=O)CS(=O)(=O)[C@@H]1OC[C@@H](OC(C)=O)[C@@H](OC(C)=O)[C@@H]1OC(C)=O,> 12.5,–,–
CC(=O)OC[C@H]1O[C@@H](SCC(N)=O)[C@H](OC(C)=O)[C@@H](OC(C)=O)[C@H]1OC(C)=O,1.56,Non-toxic,Non-toxic
CC(=O)O[C@@H]1[C@@H](OC(C)=O)[C@H](SCC(N)=O)OC[C@H]1OC(C)=O,12.5,–,–
